S100A4 inh HTS – blocks human S100A4 binding to myosin IIA peptide; P26447; S100A4/TAMRA-MyoIIA peptide fluorescence polarization; inhibition, % at 10.7 µM; 0.14% of 360,000 active;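 active = mean inhibition of at least 70% across replicates, with every replicate also reaching that level; inconclusive = mean inhibition reaches 70% but some replicates fall short; inactive = mean inhibition below 70%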
Target sequence (P26447 whole entry, looked up): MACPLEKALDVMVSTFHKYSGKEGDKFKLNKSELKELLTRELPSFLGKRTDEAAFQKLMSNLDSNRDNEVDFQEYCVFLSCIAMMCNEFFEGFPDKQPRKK
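Material: S100A4 monomer protein | Medium: HEPES pH 7.2 with CaCl2, KCl, NaCl, DTT, Triton | Reagent: Labelled myosin peptide probe, 5 nM | Doses: One dose per compound | Times: 5 min incubation before reading | Benchmarks: Neutral control DMSO, positive control TFP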
CAL PDZ FP-1 – inhibitors of human CAL PDZ peptide binding; AID 504414; Q9HD26; purified CAL PDZ, TMR-peptide fluorescence polarization, 1 h; 0.02% of 330,000 active; inhibition, % at 20 µM;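 active = highest replicate inhibition of at least 40%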;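 note: plate controls were DMSO neutral control wells for no effect and unlabeled competitor peptide control wells for full effect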
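Material: tagged CAL PDZ domain; buffer or medium: 25 mM sodium phosphate pH 7.4, 150 mM NaCl, TCEP, IgG, Thesit; compound dosing: single point, 20 µM; schedule: 1 h incubation at room temperature before polarization reading; measured by: FP readout, S and P plane fluorescence; read-out basis: percent inhibition from loss of millipolarization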
Statin myotox sup – protects C2C12 myotubes from simvastatin toxicity; ATP luminescence, 48 h; scaled: DMSO 0, geranylgeraniol control 100; rescue of ATP level, % at 7.49 µM; 0.78% of 330,000 active; AID 602340;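 active = mean ATP rescue above about 67%, or every replicate alone reaching that limit, limit read from the data, passing the limit was not always enough; inconclusive = no clear call, values can overlap the other calls; inactive = mean under the limit and some replicate under it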;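 note: myotubes were challenged with 10 µM simvastatin during compound exposure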
dFosB act – mouse delta FosB homodimer activation; P13346; purified delta FosB, TAMRA-CDK5 oligo fluorescence polarization; percent of positive-control signal above neutral wells; activation, % at 25 µM; 0.99% of 340,000 active;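 active = mean activation above about 17%, with every replicate also reaching it, limit read from the data, passing the limit was not always enough; inconclusive = only one of the two conditions met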
Target sequence (P13346 whole entry, looked up): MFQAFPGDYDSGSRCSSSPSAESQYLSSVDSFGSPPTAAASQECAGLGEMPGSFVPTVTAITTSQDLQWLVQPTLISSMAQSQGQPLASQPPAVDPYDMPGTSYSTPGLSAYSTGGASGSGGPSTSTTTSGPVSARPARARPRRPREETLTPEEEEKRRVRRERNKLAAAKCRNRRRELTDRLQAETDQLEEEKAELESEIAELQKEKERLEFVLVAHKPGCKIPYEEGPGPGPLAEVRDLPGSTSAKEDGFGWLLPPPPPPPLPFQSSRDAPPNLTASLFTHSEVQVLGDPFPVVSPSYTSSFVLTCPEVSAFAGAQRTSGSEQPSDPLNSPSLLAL
CDK5 inh – blocks human CDK5/p35 kinase activity. inhibition, % at 10 µM. 0.01% of 330,000 active. Recombinant CDK5/p35, ADP-Glo luminescence, 60 min;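 active = highest replicate inhibition of at least 50% and at least 75% of replicates reaching 50%; inconclusive = only one of the two criteria met; inactive = both criteria failed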;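 note: plate controls were DMSO neutral control for no effect and GW8510 at 10 µM for full effect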
CAL PDZ FP-2 – inhibitors of human CAL PDZ peptide binding; 0.92% of 300,000 active; inhibition, % at 24.9 µM; purified CAL PDZ, TMR-peptide fluorescence polarization, 1 h; AID 602252; Q9HD26;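 active = mean inhibition of at least 30% with at least half of replicates also reaching 30%; inconclusive = no clear call, values can overlap the other calls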;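 note: 0% = DMSO neutral control and 100% = excess unlabeled competitor peptide PRC23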
* marks the source's active call; other numbers are inactive results; ? = inconclusive; / = not tested or not shown; + = active, no number. Hits are enriched below; roughly 2% of the tested compounds scored in any of these assays.

SMILES | S100A4 inh HTS | CAL PDZ FP-1 | Statin myotox sup | dFosB act | CDK5 inh | CAL PDZ FP-2
COc1ccc(NC(=O)N(C)C[C@H]2OCCCC[C@@H](C)Oc3ccc(NC(=O)Nc4ccc5c(c4)OCO5)cc3C(=O)N([C@H](C)CO)C[C@H]2C)cc1 | -44 | / | -3 | / | / | /
Cc1c(Cl)cccc1NC(=O)C1CCN(c2cnccn2)CC1 | 0 | -1 | -8 | -8 | -3 | /
O=C(CSc1nc2c(sc3ccccc32)c(=O)n1Cc1ccco1)NCC1CCCO1 (stereo unspecified) | / | -1 | 95* | -6 | 1 | -5
Cc1ccc(N2CC(C(=O)Nc3ccc(N(C)C)cc3)CC2=O)cc1C (stereo unspecified) | / | 1 | 148* | -6 | 1 | 60*
COc1cc(COCC(O)CN2CCOCC2)cc(OC)c1OC (stereo unspecified) | / | 0 | 5 | 6 | -1 | 56*
CCCCCCCC1CC(=O)C=C(C)C1C(=O)OCC (stereo unspecified) | -3 | / | 16 | / | / | /
CN(C)CCNC(=O)c1ccccc1-c1cc2ccccc2c(=O)o1 | -1 | -1 | 2 | -8 | 0 | 0
CCC/C(O)=C1\C(=O)CC(C)(C)CC1=Nc1ccc(OC)cc1OC | / | 0 | -58 | -1 | -1 | 60*
O=C1C2CCCN2C(c2ccc(F)cc2)N1c1ccc(Cl)cc1 (stereo unspecified) | 9 | -1 | 13 | 3 | 2 | 0
C=CCOc1ccc(/C(CC)=N/O)cc1OC | / | 0 | 117* | -6 | 1 | 9
Cn1cc(S(=O)(=O)Nc2ccc(Oc3ccccc3)cc2)c(=O)n(C)c1=O | 5 | 0 | 0 | -2 | -1 | -7
CCCNC(=O)N1C[C@@H](C)[C@@H](OC)CN(C)C(=O)c2cc(NS(=O)(=O)CC)ccc2OC[C@@H]1C | 3 | / | -15 | / | / | /
NNC(=O)c1nn(-c2ccc(Cl)cc2)cc1O | -6 | 0 | 113* | -7 | 0 | -5
C[C@H](CO)N1C[C@H](C)[C@@H](CN(C)Cc2ccc(Cl)c(Cl)c2)Oc2ccc(NC(=O)C3CC3)cc2CC1=O | 6 | / | 85* | / | / | /
CC1CN(C(=O)C(C)N2CCN(c3cccc(Cl)c3)CC2)CC(C)O1 (stereo unspecified) | 13 | / | / | 4 | 1 | 2
Cc1ccc(-c2nc(N)n(C(=O)c3cccs3)n2)cc1 | / | 10 | 25 | 2 | -1 | 83*
COc1ccc(NC(=O)Nc2cccc3c2O[C@H](CN(C)S(=O)(=O)c2ccc(Cl)cc2)[C@H](C)CN([C@H](C)CO)C3=O)cc1 | 4 | / | 15 | / | / | /
O=C(O)[C@H]1[C@H](CO)[C@H]2Cn3c(ccc(/C=C/c4ccccc4)c3=O)[C@H]2N1C(=O)C1CCCC1 | -5 | / | / | / | / | /
Cc1cccc2[nH]c(CN(C)C(=O)C3CCC(=O)N(C4CC4)C3)nc12 (stereo unspecified) | 9 | -1 | 8 | -2 | 1 | 43*
Cc1cccc(C)c1-n1c(C)cc(/C=N\Nc2ccc([N+](=O)[O-])cn2)c1C | / | 1 | 163* | -11 | 2 | -4
CC(=O)OCC12COC3c4ccccc4OC(C)(CC1C)C3C2C (stereo unspecified) | -2 | 0 | 2 | -8 | 0 | 51*
CC(=O)N(C)C[C@H]1Oc2cc(C#Cc3cccnc3)ccc2S(=O)(=O)N([C@@H](C)CO)C[C@H]1C | -5 | / | 4 | / | / | /
Cc1cc(C)n2c(SCC(=O)N(CC(C)C)c3c(N)n(CC(C)C)c(=O)[nH]c3=O)nnc2n1 | -14 | -1 | / | 2 | 0 | 70*
C#CCOCCOCCOCCNc1nc(N2CCN(C(=O)CCCCCCCCCCNC(=O)Cn3cc(CCCCCN)nn3)CC2)nc(N2CCN(C(=O)CCCCCCCCCCNC(=O)[C@@H]([C@H](C)O)n3cc(C)nn3)CC2)n1 | / | -1 | -10 | -165 | -1 | -8
Cc1cc(C)c2nc(C(F)(F)F)c(C#N)c(N)c2c1 | / | 0 | 9 | 8 | 2 | -3
SMILES | S100A4 inh HTS | CAL PDZ FP-1 | Statin myotox sup | dFosB act | CDK5 inh | CAL PDZ FP-2
Cc1[nH]nc(NCCO)c1[N+](=O)[O-] | 7 | 5 | 19 | -5 | 0 | 31*
O=C(Nc1ccc(F)cc1F)NC1CC(=O)N(Cc2ccccc2)C1 (stereo unspecified) | / | 0 | 86* | -4 | -1 | 2
CCCC(=O)c1cc2c(cc1NC(=O)c1ccccc1F)OCCO2 | -3 | -1 | / | -8 | 1 | 4
O=C(Cn1ccc2ccccc2c1=O)NCCC(=O)N1CCN(c2ccccc2)CC1 | 0 | 0 | -2 | 4 | 1 | -10
Cc1nc(N2CCN(c3ccccc3)CC2)[nH]c(=O)c1CCC(C)C | -5 | 0 | 86* | -1 | -1 | -2
COc1cccc(/C=N/NC(=O)CNC(=O)c2ccc3c(c2)OCCO3)c1O | / | -3 | / | -2 | -2 | -5
O=[N+]([O-])c1cc(-c2cnc3ccccc3n2)ccc1Oc1ccc(Cl)cc1 | 7 | -1 | / | -2 | 3 | +
